From ChEMBL document CHEMBL2346518, “Synthesis and evaluation of nicotinamide derivative as anti-angiogenic agents” (Bioorg Med Chem Lett, 2013)
Activity calls are given as the source filed them. The calls are words filed in the database; no cut-off is given here.

Assays:
[1] = test system: HUVEC; experiment: Inhibition of VEGF-induced human HUVEC cell proliferation incubated 1 hr prior to VEGF-challenge measured after 24 hrs by BrdU incorporation assay; type: functional, cell-based
Method in brief: (§1)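 HUVECs pretreated 1 h with compound (100 nM single point, or 10, 50, 100 nM), then VEGF 10 ng/ml for 24 h. BrdU incorporation detected with anti-BrdU monoclonal antibody and peroxidase secondary, absorbance at 450 nm. Means of three experiments ± SD. ANOVA/Dunnett.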

[2] = molecular target: Vascular endothelial growth factor receptor 2 (Homo sapiens) (UniProt P35968); experiment: Inhibition of VEGF-induced VEGFR in human HUVEC cell assessed as AKT phosphorylation at Ser473 at 10 to 100 nM incubated 1 hr prior to VEGF-challenge measured after 30 mins by Western blot analysis
Sequence of Vascular endothelial growth factor receptor 2 (Homo sapiens) (P35968 whole entry): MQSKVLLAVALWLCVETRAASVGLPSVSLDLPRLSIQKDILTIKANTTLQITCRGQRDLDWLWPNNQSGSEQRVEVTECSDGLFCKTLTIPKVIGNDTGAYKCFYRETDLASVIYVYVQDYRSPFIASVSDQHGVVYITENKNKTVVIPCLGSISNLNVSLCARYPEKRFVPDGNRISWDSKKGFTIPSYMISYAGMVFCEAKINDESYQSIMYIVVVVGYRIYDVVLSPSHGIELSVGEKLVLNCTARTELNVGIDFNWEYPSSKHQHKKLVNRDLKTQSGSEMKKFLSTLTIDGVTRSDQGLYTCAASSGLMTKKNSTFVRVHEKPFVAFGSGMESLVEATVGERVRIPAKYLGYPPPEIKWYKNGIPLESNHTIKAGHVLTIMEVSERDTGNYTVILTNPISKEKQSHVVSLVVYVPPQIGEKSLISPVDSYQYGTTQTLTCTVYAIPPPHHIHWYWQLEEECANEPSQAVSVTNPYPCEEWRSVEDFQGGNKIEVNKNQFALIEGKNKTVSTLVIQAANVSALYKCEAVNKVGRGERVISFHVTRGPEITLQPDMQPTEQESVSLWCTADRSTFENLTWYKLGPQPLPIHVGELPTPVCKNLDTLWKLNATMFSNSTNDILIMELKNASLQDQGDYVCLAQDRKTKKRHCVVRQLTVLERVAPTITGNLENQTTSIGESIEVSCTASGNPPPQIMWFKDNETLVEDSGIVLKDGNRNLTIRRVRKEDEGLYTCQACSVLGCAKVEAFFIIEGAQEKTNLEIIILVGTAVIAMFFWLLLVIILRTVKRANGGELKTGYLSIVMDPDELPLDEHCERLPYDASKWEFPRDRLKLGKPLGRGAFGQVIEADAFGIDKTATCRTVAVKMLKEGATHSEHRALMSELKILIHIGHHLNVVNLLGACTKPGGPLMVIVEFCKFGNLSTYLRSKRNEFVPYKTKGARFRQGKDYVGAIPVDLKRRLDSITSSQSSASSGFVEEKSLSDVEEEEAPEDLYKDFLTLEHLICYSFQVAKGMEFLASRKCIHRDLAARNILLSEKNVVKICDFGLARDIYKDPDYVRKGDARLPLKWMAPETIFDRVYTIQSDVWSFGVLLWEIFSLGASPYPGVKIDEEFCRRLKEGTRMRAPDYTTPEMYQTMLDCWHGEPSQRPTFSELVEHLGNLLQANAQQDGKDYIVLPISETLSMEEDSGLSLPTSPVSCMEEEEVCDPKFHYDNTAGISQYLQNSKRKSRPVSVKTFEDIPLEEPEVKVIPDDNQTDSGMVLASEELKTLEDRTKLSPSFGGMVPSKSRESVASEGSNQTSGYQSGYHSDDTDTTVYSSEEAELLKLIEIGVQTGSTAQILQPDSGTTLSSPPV
Method in brief: (§2)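 HUVECs pretreated 1 h with compound (10, 50 or 100 nM), then stimulated with VEGF 10 ng/ml. Phospho-VEGFR2 read at 5 min and phospho-Akt at 30 min by Western blot.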

[3] = test system: HUVEC; experiment: Inhibition of VEGF-induced human HUVEC cell migration incubated 1 hr prior to VEGF-challenge measured after 24 hrs by Trans-well assay; type: functional, cell-based
Method in brief: (§3)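 Boyden chamber with 8 μm pore membrane. HUVECs in upper chamber with compound in 0.1% EBM; VEGF 10 ng/ml in lower chamber. Cells that migrated through the pores counted after 24 h. Means of three experiments ± SD. ANOVA with Dunnett's test.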

[4] = test system: Aorta; experiment: Inhibition of VEGF-induced microvessel sprouting around Sprague-Dawley rat aortic rings; type: functional, tissue-based
Method in brief: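 Aortas from Sprague-Dawley rats cleaned of periadventitial fat and cut into 1–1.5 mm rings. Rings embedded in Matrigel with VEGF ± compound (10, 50, 100 nM); medium alone as control. Sprouts fixed and photographed after 7 days at ×100. Three independent experiments.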

[5] = molecular target: Vascular endothelial growth factor receptor 2 (Homo sapiens) (UniProt P35968); experiment: Inhibition of VEGF-induced VEGFR2 phosphorylation at Tyr1175 in human HUVEC cell incubated 1 hr prior to VEGF-challenge measured after 5 mins by Western blot analysis; method in brief: as §2
[6] = test system: HUVEC; experiment: Inhibition of VEGF-induced human HUVEC cell migration at 10 to 100 nM incubated 1 hr prior to VEGF-challenge measured after 24 hrs by wound healing assay; type: functional, cell-based
Method in brief: (§4)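 Wound made with a scraper in near-confluent HUVECs. Cells pretreated 1 h with compound (10–100 nM), then migration induced with VEGF 10 ng/ml. Wound area photographed after 24 h.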

[7] = test system: HUVEC; experiment: Inhibition of VEGF-induced human HUVEC cell migration at 10 nM incubated 1 hr prior to VEGF-challenge measured after 24 hrs by Trans-well assay; type: functional, cell-based; method in brief: as §3
[8] = molecular target: Vascular endothelial growth factor receptor 2 (Homo sapiens) (UniProt P35968); experiment: Inhibition of VEGF-induced VEGFR2 phosphorylation at Tyr1175 in human HUVEC cell incubated 1 hr prior to VEGF-challenge measured after 5 mins by PathScan ELISA
Method in brief: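 HUVECs given compound (10, 50 or 100 nM) 1 h before 5 min VEGF (10 ng/ml). VEGFR2 Tyr1175 phosphorylation measured by PathScan ELISA. Means of three experiments ± SD. ANOVA with Dunnett's post-hoc test.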

[9] = test system: HUVEC; experiment: Inhibition of VEGF-induced human HUVEC cell proliferation at 10 to 100 nM incubated 1 hr prior to VEGF-challenge measured after 24 hrs by BrdU incorporation assay; type: functional, cell-based; method in brief: as §1
[10] = molecular target: Vascular endothelial growth factor receptor 2 (Homo sapiens) (UniProt P35968); experiment: Inhibition of VEGF-induced VEGFR2 in human HUVEC cell assessed as AKT phosphorylation at Ser473 incubated 1 hr prior to VEGF-challenge measured after 30 mins by Western blot analysis; method in brief: as §2
[11] = test system: HUVEC; experiment: Inhibition of VEGF-induced human HUVEC cell capillary tube formation incubated prior to VEGF-challenge; type: functional, cell-based
Method in brief: (§5)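 HUVECs pretreated 1 h with compound, then seeded at 4 to 7 × 10⁴ cells on growth-factor-reduced Matrigel in EBM with or without VEGF 10 ng/ml. Tubular structures photographed after 6 h at ×100. Means of three experiments ± SD. ANOVA/Dunnett.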

[12] = test system: HUVEC; experiment: Inhibition of VEGF-induced human HUVEC cell migration incubated 1 hr prior to VEGF-challenge measured after 24 hrs by wound healing assay; type: functional, cell-based; method in brief: as §4
[13] = molecular target: Vascular endothelial growth factor receptor 2 (Homo sapiens) (UniProt P35968); experiment: Inhibition of VEGF-induced VEGFR phosphorylation at Tyr1175 in human HUVEC cell at 10 to 100 nM incubated 1 hr prior to VEGF-challenge measured after 5 mins by Western blot analysis; method in brief: as §2
[14] = test system: HUVEC; experiment: Inhibition of VEGF-induced human HUVEC cell capillary tube formation at 10 to 100 nM incubated prior to VEGF-challenge; type: functional, cell-based; method in brief: as §5

inhibition [2]	inhibition [5]	inhibition [8]	inhibition [10]	inhibition [13]	Structure (SMILES)	inhibition [1]	inhibition [3]	inhibition [4]	inhibition [6]	inhibition [7]	inhibition [9]	inhibition [11]	inhibition [12]	inhibition [14]
Active	Dose-dependent effect	Dose-dependent effect	Dose-dependent effect	Active	CC(c1ncnc(Cl)c1F)N1CCC(Nc2ncccc2C(=O)Nc2cccc(Cl)c2)CC1 (stereo not given)	Dose-dependent effect	Dose-dependent effect	Dose-dependent effect	Dose-dependent effect	Active	Active	Dose-dependent effect	Dose-dependent effect	Active
–	–	–	–	–	O=C(Nc1cccc(Cl)c1)c1cccnc1NC1CCN(Cc2ccccc2)CC1	–	–	–	–	–	Active	–	–	–
